The results in this text go back to ChEMBL document CHEMBL3813679, “DARC: Mapping Surface Topography by Ray-Casting for Effective Virtual Screening at Protein Interaction Sites” (J Med Chem, 2016).

SMILES strings stand for the structures. Activity calls are given as the source filed them. The rule behind the calls is not given here.

For orientation: Ki means the equilibrium dissociation constant of an inhibitor or competing ligand from its target.

In experiment [1] the target is T1, Induced myeloid leukemia cell differentiation protein Mcl-1 (Homo sapiens, UniProt Q07820). Put plainly: biochemical.
In experiment [2] the target is T1, Induced myeloid leukemia cell differentiation protein Mcl-1. The experiment in a line: Binding affinity to PEST and transmembrane regions lacking N-terminal His6/MBP-tagged human MCl1 (172 to 327 residues) expressed in Escherichia coli Rosetta2(2DE3) pLysS cells assesed as inhibition of protein interaction with carboxyfluorescein-labeled 26-mer Noxa peptide at 15 nM to 250 uM by fluorescence polarization assay in presence of CHAPS. The method in brief:
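Competition fluorescence polarization assay measuring displacement of a […] cognate (Noxa) peptide from Mcl-1. Polarization was read across a dose series of test compound. Buffer contained 0.1% CHAPS to rule out compound aggregation. Ki values were derived from the competition data.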
Background: Fluorescence polarisation rises when a labelled molecule tumbles more slowly, as on binding a larger partner.

For experiment [3] the target is unchanged. The experiment in a line: Reversible binding affinity to PEST and transmembrane regions lacking N-terminal His6/MBP-tagged human MCl1 (172 to 327 residues) expressed in Escherichia coli Rosetta2(2DE3) pLysS cells at 50 uM measured for 300 secs by bio-layer interferometry.

T1 sequence (Q07820 whole entry, the tested form may be a part): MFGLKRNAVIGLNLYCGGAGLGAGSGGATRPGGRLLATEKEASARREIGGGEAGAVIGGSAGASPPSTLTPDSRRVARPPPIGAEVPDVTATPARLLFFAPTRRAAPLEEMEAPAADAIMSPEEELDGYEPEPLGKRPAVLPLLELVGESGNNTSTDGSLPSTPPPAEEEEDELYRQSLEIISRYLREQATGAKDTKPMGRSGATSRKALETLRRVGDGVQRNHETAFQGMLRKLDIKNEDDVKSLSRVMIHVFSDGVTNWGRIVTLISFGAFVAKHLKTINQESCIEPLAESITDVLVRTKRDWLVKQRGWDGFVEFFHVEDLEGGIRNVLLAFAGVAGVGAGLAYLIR

As for `COc1cc(O)c(C(=O)/C=C/c2ccc(C(F)(F)F)cc2)c(OC)c1OC`, in experiment [1], the Ki was greater than 50 µM. `COc1ccc(C(=O)/C=C/c2ccc(O)c(F)c2)c(OC)c1OC` gave a Ki in experiment [1] of 28 µM.

The molecule `COc1ccc(C(=O)/C=C/c2cccc(F)c2O)cc1` showed a Ki in experiment [1] of 20 µM.

Regarding `COc1ccc(C(=O)/C=C/c2cc(Cl)c(O)c(OC)c2)cc1`, in experiment [1], the affinity, expressed as Ki, was 10 µM.

For `COc1ccc(C(=O)/C=C/c2ccncc2)c(O)c1`, the Ki in experiment [1] was greater than 50 µM.

In turn, `O=C(/C=C/c1cc(F)c(O)c(Cl)c1)c1ccncc1` displayed a Ki in experiment [1] greater than 50 µM.

For the molecule `COc1ccc(C(=O)/C=C/c2cc(F)c(O)c(Cl)c2)cc1`, in experiment [1], the Ki was 7 µM. This counts as single-digit micromolar. The same measure, in the same setting: the same measure for `COc1cc(C(=O)/C=C/c2ccc3c(c2)OCO3)c(O)c(OC)c1OC`: greater than 50 µM. In the case of `c1cc2c(cc1[C@H]1OC[C@H]3[C@H]1CO[C@H]3c1ccc3c(c1)OCO3)OCO2`, the “inhibition of Noxa peptide binding (active/inactive call)” value (shortened to “inhibition … (active/inactive call)”) in experiment [2] is “Active”. Besides, in experiment [1], the affinity, expressed as Ki, was 7 µM. Also, the result in experiment [3] was Active. With `COc1cc(C(=O)/C=C/c2ccc([N+](=O)[O-])cc2)c(O)c(OC)c1OC`, the Ki in experiment [1] was greater than 50 µM. For the molecule `O=C(/C=C/c1cc(F)c(O)c(F)c1)c1ccc2c(c1)CCO2`, the Ki in experiment [1] was greater than 50 µM. In the case of `COc1ccc(/C=C/C(=O)c2ccc(O)cc2)cc1`, the Ki in experiment [1] is greater than 50 µM. The molecule `O=C(/C=C/c1ccc(O)c(F)c1)c1ccc2c(c1)CCO2` gave a Ki in experiment [1] greater than 50 µM. `O=C(/C=C/c1ccncc1)c1ccc(O)cc1` came in with a Ki in experiment [1] greater than 50 µM. `COc1ccc(/C=C/C(=O)c2cc(OC)c(OC)c(OC)c2O)cc1` displayed a Ki in experiment [1] greater than 50 µM. `COc1ccc(C(=O)/C=C/c2ccc(O)cc2)cc1` yielded a Ki in experiment [1] greater than 50 µM. `COc1cc2oc(-c3ccccc3[N+](=O)[O-])cc(=O)c2c(OC)c1OC` gave a Ki in experiment [1] greater than 50 µM.

In experiment [1], `COc1cc(C(=O)/C=C/c2ccc(O)cc2)c(O)c(OC)c1OC` came in with a Ki of 40 µM. Consider `COc1cc2oc(-c3ccc(C(F)(F)F)cc3)cc(=O)c2c(OC)c1OC`, for which the Ki in experiment [1] is greater than 50 µM.

Turning to `Cc1c(/C=N/N2C=Nc3c([nH]c4ccccc34)C2)c(=O)oc2c3c4c(cc12)CCCN4CCC3`, in experiment [2], the “inhibition … (active/inactive call)” value is “Active”. In addition, the outcome in experiment [3] was Active. As for `COc1cc(O)c(C(=O)/C=C/c2ccccc2[N+](=O)[O-])c(OC)c1OC`, the Ki in experiment [1] was greater than 50 µM. With `COc1cc(/C=C/C(=O)c2ccc(OC)c(OC)c2OC)cc(Cl)c1O`, affinity in experiment [1] was put at a Ki of 2 µM. In turn, `COc1cc(O)c(C(=O)/C=C/c2ccc([N+](=O)[O-])cc2)c(OC)c1OC` showed a Ki in experiment [1] greater than 50 µM. On to `COc1cc(O)c(C(=O)/C=C/c2ccc(O)c(OC)c2)c(OC)c1`, for which the “inhibition … (active/inactive call)” value in experiment [2] is “Active”. This molecule also registered a Ki in experiment [1] of 21 µM. Moreover, in experiment [3], the outcome was Active. Turning to `C[C@@]12CC[C@@H]3[C@H](CCC4=CC(=O)CC[C@H]43)[C@H]1CC[C@H]2OC1(O)C(=O)c2ccccc2C1=O`, the inhibition result in experiment [2] was “Active”. The molecule also came in with a Ki in experiment [1] of 12 µM. Also, the outcome in experiment [3] was Active. Regarding `COc1ccc(C(=O)/C=C/c2cc(F)c(O)c(Cl)c2)c(OC)c1OC`, the Ki in experiment [1] worked out at 3 µM. `O=C(/C=C/c1ccc(O)cc1)c1ccc2c(c1)CCO2`: the Ki in experiment [1] was greater than 50 µM. On the same count and under the same terms, the same measure for `COc1cc2oc(-c3ccccc3N)cc(=O)c2c(OC)c1OC`: greater than 50 µM; for `COc1cc2oc(-c3ccc(N)cc3)cc(=O)c2c(OC)c1OC`: greater than 50 µM.

In experiment [1], `COc1ccc(/C=C/C(=O)c2ccc(O)cc2)c(O)c1` showed a Ki greater than 50 µM. As for `COc1cc(C(=O)/C=C/c2ccc(C(F)(F)F)cc2)c(O)c(OC)c1OC`, the Ki in experiment [1] is greater than 50 µM.
